Experimental data from paper PMC6800172 (The American journal of Chinese medicine, 2017).

Experiments:
[1] = system: human LNCaP/AR-Luc cells; test: LNCaP/AR-Luc xenograft growth in SCID-NSG mice; format: in vivo; details: decursinol 4.5 mg/mouse/day gavage, 7 days per week, vs vehicle
Outline: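 Male SCID-NSG mice (n=20/group) received daily gavage in EPTG 3:6:1:20 (300 μL) starting 7 days before s.c. inoculation of 20,000 LNCaP/AR-Luc cells (1:1 Matrigel:serum-free medium, lower right flank). Caliper measurement twice weekly; volume = (L×W²)/2. Tumors weighed at necropsy. Only the 10 largest tumors per group were analyzed; mean ± SD.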

[2] = system: human LNCaP/AR-Luc cells; test: Lung metastasis of LNCaP/AR-Luc xenograft by ex vivo bioluminescence imaging; format: in vivo; details: SCID-NSG mice, decursinol 4.5 mg/mouse/day gavage; control 100% (10 out of 10)
[3] = Body weight and organ weight of tumor-bearing SCID-NSG mice; format: in vivo; details: decursinol 4.5 mg/mouse/day
[4] = system: LNCaP/AR-luc xenograft tumor; test: Histopathology of H&E stained xenograft tumor sections; format: in vivo, human; details: vs vehicle groups within each experiment
Outline: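 Tumors dissected at necropsy and fixed in neutral-buffered formalin. H&E-stained sections were examined for necrotic areas, hemorrhage and intravascular cancer-cell emboli.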

[5] = Plasma decursinol by HPLC at 3 h after the last dose in SCID-NSG mice; format: in vivo, mouse
Outline: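 Plasma was collected 3 h after the last daily gavage dose (4.5 mg/mouse in EPTG 3:6:1:20) from tumor-bearing male SCID-NSG mice. Plasma with chrysin internal standard was extracted twice with ethyl acetate, dried and reconstituted in methanol. HPLC used a C18 column at room temperature with a water/acetonitrile gradient (20–90% over 15 min, then 90% for 8 min) and diode-array detection at 330 nm.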

[6] = Stability of dosing preparation in EPTG excipient formula; format: physicochemical
[7] = Subchronic; format: in vivo, mouse; details: for Body Weight / Organ height (Mean ± SD) Brain / Organ height (Mean ± SD) Heart / Organ height (Mean ± SD) Kidney / Organ height (Mean ± SD) Liver / Organ height (Mean ± SD) Lung / Organ height (Mean ± SD) Prostate / Organ height (Mean ± SD) Spleen / Organ height (Mean ± SD) Testes: male CD-1 mice, N=6
Outline: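 24 male CD-1 mice (acclimated 2 weeks) were stratified by weight into 4 groups (N=6). They were gavaged daily, 7 days/week, for 4 weeks with 80, 120 or 160 mg/kg in EPTG 3:6:1:5, or 200 μL vehicle. Body weight was measured weekly, with the dose adjusted to it. At euthanasia organs were weighed, and plasma taken 3 h after the last dose was assayed by HPLC; […].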

[8] = Subchronic; format: in vivo, mouse; details: 4 weeks; for Plasma biochemistry (Mean ± SD) ALB / Plasma biochemistry (Mean ± SD) ALP / Plasma biochemistry (Mean ± SD) ALT / Plasma biochemistry (Mean ± SD) AST / Plasma biochemistry (Mean ± SD) Amy / Plasma biochemistry (Mean ± SD) BUN / Plasma biochemistry (Mean ± SD) Chol / Plasma biochemistry (Mean ± SD) Gluc / Plasma biochemistry (Mean ± SD) T.Bili: male CD-1 mice, N=6
Outline: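 After 4 weeks of daily gavage (80, 120 or 160 mg/kg in EPTG 3:6:1:5, or vehicle) in male CD-1 mice, heparinized blood was taken by cardiac puncture at euthanasia. Plasma ALT, AST, ALP, albumin, amylase, BUN, creatinine, glucose, cholesterol and total bilirubin were measured by a veterinary diagnostic laboratory.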

[9] = Single dose pharmacokinetic study in CD-1 mice; format: in vivo; details: male, CD-1, mouse, plasma, po, 120 mg/kg
Outline: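 Male CD-1 mice (7 weeks, ≥1 week on AIN-93M diet) were given a single gavage of 120 mg/kg (3 mg/25 g) in 0.2 mL EPTG 3:6:1:5. Groups of 5–7 were killed at 0.1, 0.25, 0.5, 1, 2, 3, 6, 12 and 24 h. Heparinized cardiac blood was spun at 5000 g for 5 min. Plasma was extracted with ethyl acetate and run on HPLC. AUC0–24h was calculated noncompartmentally; mean ± SEM.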

[10] = DOH-3: 3 mg per 25 g body weight (120 mg/kg) daily gavage, 4 weeks
[11] = DOH-4: 4 mg per 25 g body weight (160 mg/kg) daily gavage, 4 weeks
[12] = DOH-3: 3 mg per 25 g body weight (120 mg/kg) daily gavage
[13] = DOH-4: 4 mg per 25 g body weight (160 mg/kg) daily gavage

## CC1(C)Oc2cc3oc(=O)ccc3cc2C[C@@H]1O [decursinol]
[1]
  decreased LNCaP/AR-Luc xenograft tumor growth (top 10 tumors): 75%
[2]
  lung metastasis rate: 60%
[3]; SCID-NSG mice, vs vehicle- or D/DA-treated mice
  weight of liver, kidney, testes and prostate at study termination: not statistically different
[3]; tumor-bearing SCID-NSG mice, noticeable at 7-8 weeks of treatment
  Body Weight: progressive body weight disadvantage
[4]
  necrosis extent in tumor sections: did not noticeably differ
[5]; SCID-NSG mice, 3 hours after the last dose
  plasma decursinol level, decursinol dosing over equi-molar D/DA dosing: 1.7 folds
[5]; male, SCID-NSG, mouse, plasma, oral, 4.5 mg/mouse
  concentration at 3 h: 4100 ng/mL
[6]; EPTG (3:6:1:20) formula
  time in uniformly dispersed state after dilution from stock concentrate: ≤ 20 min
[6]; new EPTG (3:6:1:5)
  time remaining as clear solution: more than 1 hour
[7]; CD-1 mice, 80, 120, and 160 mg decursinol/kg daily gavage, 4 weeks, EPTG 3:6:1:5
  plasma decursinol level (3 h post last dose): increase in a dose-dependent manner
[7]; CD-1 mice, daily gavage as high as 4 mg/25 g or 160 mg per kg, 4 weeks
  body weight change: did not cause body weight change
[7]; CD-1 mice, subchronic dosing 4 weeks, 80-160 mg/kg
  weights of liver, kidney, prostate, spleen, lung, heart, testes and brain: did not affect
[7]; [10]
  Body Weight: 35.97 ± 2.10 g
  Organ height (Mean ± SD) Brain: 0.53 ± 0.03 g
  Organ height (Mean ± SD) Heart: 0.19 ± 0.01 g
  Organ height (Mean ± SD) Kidney: 0.59 ± 0.08 g
  Organ height (Mean ± SD) Liver: 1.58 ± 0.14 g
  Organ height (Mean ± SD) Lung: 0.20 ± 0.02 g
  Organ height (Mean ± SD) Prostate: 0.10 ± 0.02 g
  Organ height (Mean ± SD) Spleen: 0.09 ± 0.02 g
  Organ height (Mean ± SD) Testes: 0.25 ± 0.03 g
[7]; [11]
  Body Weight: 35.38 ± 1.71 g
  Organ height (Mean ± SD) Brain: 0.53 ± 0.02 g
  Organ height (Mean ± SD) Heart: 0.20 ± 0.01 g
  Organ height (Mean ± SD) Kidney: 0.60 ± 0.08 g
  Organ height (Mean ± SD) Liver: 1.54 ± 0.17 g
  Organ height (Mean ± SD) Lung: 0.22 ± 0.01 g
  Organ height (Mean ± SD) Prostate: 0.12 ± 0.02 g
  Organ height (Mean ± SD) Spleen: 0.09 ± 0.02 g
  Organ height (Mean ± SD) Testes: 0.24 ± 0.05 g
[8]; CD-1 mice, among the 4 groups
  plasma biochemistry (ALP, AST, ALT, Amy, ALB, BUN, Gluc, Chol, T. Bili): not statistically different
[8]; [12]
  Plasma biochemistry (Mean ± SD) ALB: 2.7 ± 0.2 g/dL
  Plasma biochemistry (Mean ± SD) ALP: 47.2 ± 14.6 U/L
  Plasma biochemistry (Mean ± SD) ALT: 34.3 ± 21.7 U/L
  Plasma biochemistry (Mean ± SD) AST: 82.5 ± 29.6 U/L
  Plasma biochemistry (Mean ± SD) Amy: 780.2 ± 70.1 U/L
  Plasma biochemistry (Mean ± SD) BUN: 12.3 ± 2.5 mg/dL
  Plasma biochemistry (Mean ± SD) Chol: 182.0 ± 38.8 mg/dL
  Plasma biochemistry (Mean ± SD) Gluc: 367.3 ± 69.0 mg/dL
  Plasma biochemistry (Mean ± SD) T.Bili: 0.27 ± 0.05 mg/dL
[8]; [13]
  Plasma biochemistry (Mean ± SD) ALB: 2.3 ± 0.3 g/dL
  Plasma biochemistry (Mean ± SD) ALP: 45.5 ± 9.1 U/L
  Plasma biochemistry (Mean ± SD) ALT: 21.0 ± 7.6 U/L
  Plasma biochemistry (Mean ± SD) AST: 72.3 ± 29.9 U/L
  Plasma biochemistry (Mean ± SD) Amy: 668.0 ± 117.1 U/L
  Plasma biochemistry (Mean ± SD) BUN: 14.0 ± 2.2 mg/dL
  Plasma biochemistry (Mean ± SD) Chol: 161.0 ± 20.5 mg/dL
  Plasma biochemistry (Mean ± SD) Gluc: 408.3 ± 130.0 mg/dL
  Plasma biochemistry (Mean ± SD) T.Bili: 0.32 ± 0.10 mg/dL
[9]
  AUC(0-t): 193 µg·h/mL
